# Results as given in ChEMBL document CHEMBL3407457, “Microwave-assisted synthesis of certain pyrrolylpyridines, some derived ring systems and their evaluation as anticancer and antioxidant agents” (Eur J Med Chem, 2015).
# Assays:
# [1] = Growth inhibition of human SF539 cells after 48 hrs by sulforhodamine B assay; format: functional; details: SF-539, 48 h
# Summary of the method: (§1)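 NCI-60 five-dose screen: cells incubated 48 h with five concentrations (0.01-100 µM), read by sulforhodamine B protein assay. Log concentration-% growth inhibition curves gave GI50 (50% decrease in net growth), TGI (total growth inhibition) and LC50 (net 50% loss of initial cells). 5-FU positive control.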
# SN12C = test: Growth inhibition of human SN12C cells after 48 hrs by sulforhodamine B assay; format: functional; summary of the method: as §1
# [2] = Growth inhibition of human RPMI8226 cells after 48 hrs by sulforhodamine B assay; format: functional; details: RPMI-8226, 48 h; summary of the method: as §1
# MCF7 = test: Growth inhibition of human MCF7 cells after 48 hrs by sulforhodamine B assay; format: functional; details: MCF7, 48 h; summary of the method: as §1
# [3] = Antioxidant activity assessed as DPPH radical scavenging activity at 10^-3 M incubated for 30 mins by spectrophotometry; format: physicochemical; details: 0.5 h, 1000 µM
# Summary of the method: (§2)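 Compound at 10^-3 or 10^-4 M mixed with methanolic DPPH (0.1 mL of 1 mM stock; 3 mL total volume), shaken, kept in the dark 30 min at room temperature. Absorbance read at 517 nm. Scavenging (%) = (A_control − A_sample)/A_control × 100, where the control is DPPH in methanol alone. BHT served as reference antioxidant. Triplicate, mean ± SD of three independent experiments.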
# A498 = test: Growth inhibition of human A498 cells after 48 hrs by sulforhodamine B assay; format: functional; details: A498, 48 h; summary of the method: as §1
# [4] = Growth inhibition of human HOP92 cells after 48 hrs by sulforhodamine B assay; format: functional; details: HOP-92, 48 h; summary of the method: as §1
# SF-268 = test: Growth inhibition of human SF268 cells after 48 hrs by sulforhodamine B assay; format: functional; details: SF-268, 48 h; summary of the method: as §1
# [5] = Growth inhibition of human UACC62 cells after 48 hrs by sulforhodamine B assay; format: functional; details: UACC-62, 48 h; summary of the method: as §1
# NCI-H522 = test: Growth inhibition of human NCI-H522 cells after 48 hrs by sulforhodamine B assay; format: functional; details: NCI-H522, 48 h; summary of the method: as §1
# CCRF-CEM = test: Growth inhibition of human CCRF-CEM cells after 48 hrs by sulforhodamine B assay; format: functional; summary of the method: as §1
# [6] = Antioxidant activity assessed as DPPH radical scavenging activity at 10^-4 M incubated for 30 mins by spectrophotometry; format: physicochemical; details: 0.5 h, 100 µM; summary of the method: as §2
# DU-145 = test: Growth inhibition of human DU145 cells after 48 hrs by sulforhodamine B assay; format: functional; details: DU-145, 48 h; summary of the method: as §1
# HOP-62 = test: Growth inhibition of human HOP62 cells after 48 hrs by sulforhodamine B assay; format: functional; details: HOP-62, 48 h; summary of the method: as §1
# [7] = Growth inhibition of human EKVX cells after 48 hrs by sulforhodamine B assay; format: functional; summary of the method: as §1
# NCI-H226 = test: Growth inhibition of human NCI-H226 cells after 48 hrs by sulforhodamine B assay; format: functional; details: NCI-H226, 48 h; summary of the method: as §1
# [8] = Growth inhibition of human BT549 cells after 48 hrs by sulforhodamine B assay; format: functional; details: BT-549, 48 h; summary of the method: as §1
# [9] = Growth inhibition of human HCT116 cells after 48 hrs by sulforhodamine B assay; format: functional; details: HCT-116, 48 h; summary of the method: as §1
# [10] = Growth inhibition of human MOLT4 cells after 48 hrs by sulforhodamine B assay; format: functional; details: MOLT-4, 48 h; summary of the method: as §1
# SNB-75 = test: Growth inhibition of human SNB75 cells after 48 hrs by sulforhodamine B assay; format: functional; details: SNB-75, 48 h; summary of the method: as §1
# MDA-MB-231 = test: Growth inhibition of human MDA-MB-231 cells after 48 hrs by sulforhodamine B assay; format: functional; details: MDA-MB-231, 48 h; summary of the method: as §1
# [11] = Growth inhibition of human UO31 cells after 48 hrs by sulforhodamine B assay; format: functional; details: UO-31, 48 h; summary of the method: as §1
# HL-60(TB) = test: Growth inhibition of human HL-60(TB) cells after 48 hrs by sulforhodamine B assay; format: functional; details: HL-60, 48 h
# Summary of the method: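 NCI-60 five-dose screen, HL-60(TB) being one of the leukemia subpanel lines. Cells exposed to five concentrations (0.01-100 µM) for 48 h. GI50 (concentration giving 50% decrease in net cell growth) read from log concentration-% growth inhibition curves; TGI and LC50 also derived. 5-fluorouracil as positive control.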
# SR = test: Growth inhibition of human SR cells after 48 hrs by sulforhodamine B assay; format: functional; summary of the method: as §1
# [12] = Growth inhibition of human OVCAR4 cells after 48 hrs by sulforhodamine B assay; format: functional; details: OVCAR-4, 48 h; summary of the method: as §1
# IGROV-1 = test: Growth inhibition of human IGROV1 cells after 48 hrs by sulforhodamine B assay; format: functional; details: IGROV-1, 48 h; summary of the method: as §1
# [13] = read-out: LC50 (the source's name)
Compound,GI50 [1] [µM],GI50 (SN12C) [µM],GI50 [2] [µM],GI50 (MCF7) [µM],GI50 (A498) [µM],GI50 [4] [µM],GI50 (SF-268) [µM],GI50 [5] [µM],GI50 (NCI-H522) [µM],GI50 (DU-145) [µM],GI50 (HOP-62) [µM],GI50 [7] [µM],GI50 (NCI-H226) [µM],GI50 [8] [µM],GI50 [9] [µM],GI50 [10] [µM],GI50 (MDA-MB-231) [µM],GI50 (HL-60(TB)) [µM],GI50 (SR) [µM],GI50 [12] [µM],also measured
CC1CCCc2c1nc(N)c(C#N)c2-c1cccn1C (stereo not drawn),> 100,30.2,79.4,> 100,91.2,47.9,> 100,33.1,66.1,> 100,> 100,> 100,64.6,69.1,> 100,> 100,69.2,0.42,3.39,77.6,inhibition (INH) [3]: 16%; GI50 (CCRF-CEM): > 100 µM; inhibition (INH) [6]: 9%; GI50 (SNB-75): 22.4 µM; TGI (SNB-75): 85.1 µM; GI50 [11]: > 100 µM; TGI (SR): 20.4 µM; CC50 (SR; [13]): 91.2 µM; GI50 (IGROV-1): 70.8 µM
Cn1cccc1-c1cc(-c2cccs2)[nH]c(=O)c1C#N,> 100,> 100,> 100,> 100,17.8,10,> 100,72.4,25.7,> 100,83.2,52.5,69.2,> 100,> 100,> 100,> 100,> 100,> 100,> 100,"TGI [4]: 40.7 µM; GI50 (CCRF-CEM): > 100 µM; GI50 (SNB-75): 38.1 µM; GI50 [11]: 13.8 µM; TGI [11]: 27.5 µM; CC50 [11, 13]: 54.9 µM; GI50 (IGROV-1): 22.9 µM"
Cn1cccc1-c1cc(-c2cccs2)nc(N)c1C#N,> 100,> 100,> 100,> 100,> 100,> 100,> 100,87.1,> 100,> 100,> 100,> 100,> 100,> 100,> 100,> 100,> 100,> 100,5.37,85.1,GI50 (CCRF-CEM): > 100 µM; GI50 (SNB-75): 45.7 µM; GI50 [11]: > 100 µM; TGI (SR): 67.6 µM; GI50 (IGROV-1): > 100 µM
CC1CCCc2c1[nH]c(=O)c(C#N)c2-c1cccn1C (stereo not drawn),> 100,> 100,> 100,> 100,> 100,> 100,> 100,> 100,> 100,> 100,> 100,> 100,> 100,> 100,> 100,> 100,> 100,> 100,> 100,69.2,GI50 (CCRF-CEM): > 100 µM; GI50 (SNB-75): 39.8 µM; GI50 [11]: > 100 µM; GI50 (IGROV-1): > 100 µM
Cn1cccc1-c1cc(-c2ccccc2)nc(N)c1C#N,33.9,> 100,53.7,> 100,91.2,0.01,79.4,44.7,61.6,> 100,81.3,95.5,> 100,60.2,> 100,> 100,67.6,0.76,35.5,46.8,inhibition (INH) [3]: 27%; TGI [4]: 0.05 µM; GI50 (CCRF-CEM): 0.08 µM; LC50 (concentration causing net 50% loss of initial cells) (CCRF-CEM): 3.55 µM; TGI (CCRF-CEM): 0.38 µM; inhibition (INH) [6]: 12%; GI50 (SNB-75): 18.6 µM; TGI (SNB-75): 77.6 µM; GI50 [11]: > 100 µM; GI50 (IGROV-1): > 100 µM
COc1ccc(-c2cc(-c3cccn3C)c(C#N)c(=O)[nH]2)cc1OC,> 100,> 100,> 100,> 100,,0.05,> 100,,> 100,> 100,> 100,30.9,> 100,34.7,91.2,22.9,> 100,> 100,0.48,> 100,inhibition (INH) [3]: 31%; TGI [4]: 9.77 µM; inhibition (INH) [6]: 17%
Cn1cccc1-c1cc(-c2ccccc2)[nH]c(=O)c1C#N,> 100,> 100,> 100,> 100,27.5,0.11,> 100,97.7,> 100,> 100,> 100,31.7,> 100,85.1,> 100,29.1,83.2,> 100,> 100,> 100,TGI [4]: 0.13 µM; GI50 (CCRF-CEM): > 100 µM; TGI [10]: 57.4 µM; GI50 (SNB-75): 47.4 µM; GI50 [11]: > 100 µM; GI50 (IGROV-1): > 100 µM
COc1ccc(-c2cc(-c3cccn3C)c(C#N)c(N)n2)cc1OC,83.2,67.6,38.9,93.3,83.2,5.13,83.2,87.1,40.7,91.2,> 100,> 100,> 100,64.6,89.1,46.8,38,19.5,56.2,40.7,inhibition (INH) [3]: 33%; GI50 (CCRF-CEM): 0.01 µM; LC50 (concentration causing net 50% loss of initial cells) (CCRF-CEM): 9.77 µM; TGI (CCRF-CEM): 3.98 µM; inhibition (INH) [6]: 19%; GI50 (SNB-75): 20.9 µM; TGI (SNB-75): 70.8 µM; GI50 [11]: 97.7 µM; GI50 (IGROV-1): 95.5 µM
Cc1cc(C(C)(C)C)c(O)c(C(C)(C)C)c1 [BUTYLATED HYDROXYTOLUENE],,,,,,,,,,,,,,,,,,,,,inhibition (INH) [3]: 36%; inhibition (INH) [6]: 20%
